# Sampled rows, rich in hits. Any-hit rate of the full collection: about 3.3%.
# MBD2 inh – blocks human MBD2 binding to methylated DNA; Q9UBB5; TR-FRET, MBD2 binding to methylated oligonucleotide; inhibition, % at 4.4 µM; hit rate 0.31% among 370,000; AID 686964; in the data active means inhibition above about 13%
# Target sequence (Q9UBB5 whole entry, looked up): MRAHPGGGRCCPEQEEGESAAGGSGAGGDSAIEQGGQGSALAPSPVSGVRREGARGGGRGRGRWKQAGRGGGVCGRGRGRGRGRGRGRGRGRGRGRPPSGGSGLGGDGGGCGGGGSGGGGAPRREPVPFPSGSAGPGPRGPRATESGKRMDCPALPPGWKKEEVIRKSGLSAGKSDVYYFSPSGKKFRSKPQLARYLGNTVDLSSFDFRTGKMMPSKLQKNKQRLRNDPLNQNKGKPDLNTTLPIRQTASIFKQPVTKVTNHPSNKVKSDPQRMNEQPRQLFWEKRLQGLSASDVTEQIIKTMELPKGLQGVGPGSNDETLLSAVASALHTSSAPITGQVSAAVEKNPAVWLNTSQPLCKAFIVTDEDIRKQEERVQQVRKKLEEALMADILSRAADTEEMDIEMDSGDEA
# LEDGF integ inh – blocks HIV-1 LEDGF/p75-dependent DNA integration; TR-FRET IN-LEDGF/p75 DNA integration, Eu/Cy5; inhibition, % at 3.7 µM; hit rate 0.64% among 370,000; AID 743269;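 active means inhibition above the screen-wide mean plus 3 SD, cut at about 13% in these data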;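 further: signal is the Cy5 over europium emission ratio at 671 and 618 nm; 0% = plate median of compound wells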
# SIAE primary – inhibitors of human sialic acid acetylesterase SIAE | SIAE FP-Rh probe binding, fluorescence polarization | inhibition, % at 9.66 µM | hit rate 0.69% among 370,000 | AID 1053197;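 active means inhibition above a cutoff: mean of compounds within the control limits plus 3 SD of those, cut at about 17% in these data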;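 further: 0% = plate median of compound wells and 100% = probe without SIAE protein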
# TDP2 absorb – TDP2 (human) inhibition, absorbance primary screen; O95551; inhibition, % at 12.8 µM; hit rate 0.34% among 370,000; recombinant TDP2, T5PNP hydrolysis, p-nitrophenol absorbance 415 nm;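 active means inhibition above the mean of all tested compounds plus 3 SD, set per campaign, cut at about 25% in these data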;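 further: 0% = DMSO with enzyme and 100% = buffer with substrate but no TDP2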
#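 System – recombinant human TDP2 · Amount – 120 nM TDP2 per well · Buffer or medium – Mg2+-containing Tris-HCl buffer, pH 7.5 · Reagent – T5PNP substrate, 5 mM · Dosing – 12.8 µM single point, 1% DMSO · Incubation – 2 h at 37 °C · Measured by – epi absorbance · Read-out basis – percent inhibition · Benchmarks – high control without enzyme, low control DMSO plus TDP2 · Repeats – singlicate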
# UHRF1 MBD2 ctr – human UHRF1 methylated DNA binding inhibitors | Q96T88 | UHRF1 binding to methylated oligo, TR-FRET | inhibition, % at 4.4 µM | hit rate 0.75% among 370,000; in the data active means inhibition above about 21%;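 further: UHRF1 SRA domain binding a hemimethylated CpG hairpin DNA probe; 0% = median of test compound wells and 100% = reference inhibitor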
# PRMT1 FP inh – inhibitors of human PRMT1 | Q99873 | recombinant PRMT1, activity-based probe fluorescence polarization | inhibition, % at 2.79 µM | hit rate 1.3% among 370,000;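 active means inhibition above about 21% made by adding two undisclosed values, limit read from the data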
# PRMT1 inh conf – PRMT1 (human) inhibition, FP confirmation; hit rate 42% among 3,300; recombinant His-PRMT1, activity-based probe fluorescence polarization; AID 687036; inhibition, % at 2.79 µM; shares compounds with PRMT1 FP inh;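 active means mean inhibition across replicates above the hit cutoff derived for the earlier primary screen, cut at about 22% in these data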
# UHRF1 DNA bind – inhibits human UHRF1 binding to methylated oligonucleotide, MBD2 counter-screen | shares compounds with MBD2 inh | TR-FRET | inhibition, % at 4.4 µM | hit rate 25% among 1,000 | AID 720530; in the data active means inhibition above about 21%;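 further: UHRF1 SRA domain binding a labeled hemimethylated CpG hairpin DNA; 0% = vehicle only and 100% = reference inhibitor with vehicle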
# MBD2 confirm – MBD2-DBD methyl-DNA binding inhibition, TR-FRET confirmation. shares compounds with MBD2 inh. TR-FRET MBD2-DBD binding to methylated oligonucleotide. inhibition, % at 4.4 µM. hit rate 26% among 1,000
# TDP2 inh conf – confirmation of human TDP2 inhibitors. shares compounds with TDP2 absorb. recombinant human TDP2, absorbance read-out. inhibition, % at 12.8 µM. hit rate 22% among 1,100. AID 743263; in the data active means inhibition above about 25%;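 further: 0% = vehicle with enzyme and 100% = no enzyme buffer only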
# IN multimer act – HIV-1 integrase multimerization activation, counter-screen. TR-FRET HIV-1 integrase multimerization, biochemical. shares compounds with LEDGF integ inh. hit rate 17% among 2,000. activation, % at 7.7 µM; in the data active means activation above about 8.9%
# TRFRET interf – TR-FRET optical interference, LEDGF/p75 integration counter-screen. shares compounds with LEDGF integ inh. TR-FRET optical interference counterscreen, HIV-1 IN multimerization. inhibition, % at 7.7 µM. 2,000 tested, under 10 active;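 active means inhibition above the mean over all tested compounds plus 3 SD, which no compound reached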;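 further: 0% = integrase with antibodies and DMSO and 100% = antibodies without integrase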
# IN-LEDGF confirm – LEDGF/p75-dependent HIV-1 integration inhibition, confirmation; shares compounds with LEDGF integ inh; TR-FRET LEDGF/p75-dependent HIV-1 integration, biochemical; inhibition, % at 3.7 µM; hit rate 36% among 2,000; AID 1053136
# An asterisk follows results filed as active; · = no result given. Unless noted, no stated cut-off is given here; in the data, active means inhibition above about 14%; inactive means the rest.
SMILES,MBD2 inh,LEDGF integ inh,SIAE primary,TDP2 absorb,UHRF1 MBD2 ctr,PRMT1 FP inh,PRMT1 inh conf,IN multimer act,TRFRET interf,IN-LEDGF confirm,others
N#Cc1cc2c(=O)n3ccccc3nc2n(Cc2ccco2)c1=NC(=O)c1ccco1,4,30*,-5,6,22*,32*,2,0,2,5,
Cc1nc2sc(C(c3ccco3)N3CCc4ccccc4C3)c(O)n2n1 (stereo not drawn),-3,21*,-1,-4,8,45*,15,0,1,11,
Cc1ccc2nc(-c3ccc(Cl)cc3)c(Cc3ccsc3)n2c1,-2,-1,13,2,15,4,·,·,·,·,
Cc1ccccc1Cn1cc(COC(=O)Nc2ccc(F)cc2)nn1,0,-1,-9,-2,4,2,·,·,·,·,
S=c1[nH]nc(COc2ccccc2)n1/N=C/c1ccc(Cl)cc1,-4,-1,10,5,0,7,·,·,·,·,
Cc1[nH]n(-c2ccccc2)c(=O)c1C(c1cccc([N+](=O)[O-])c1O)c1c(C)[nH]n(-c2ccccc2)c1=O,21*,26*,1,84*,24*,4,·,8,-41,1,UHRF1 DNA bind=4;MBD2 confirm=0;TDP2 inh conf=3
O=C(O)c1ccccc1-c1ccc(C=c2sc3nc4cc(Br)cnc4n3c2=O)o1,55*,29*,6,-11,95*,84*,25*,-3,13,17*,UHRF1 DNA bind=72*;MBD2 confirm=63*
O=C1C(=Cc2cccc(O)c2O)SC(=S)N1CCCN1CCOCC1,-2,24*,7,2,-1,82*,83*,18*,-66,10,
Cc1ccc(NC(=O)CCOc2ccccc2)cc1,59*,-1,-5,15,0,1,·,·,·,·,UHRF1 DNA bind=4;MBD2 confirm=3
O=S(=O)(c1ccc2nc(-c3ccco3)c(-c3ccco3)nc2c1)N1CCOCC1,14*,67*,4,17,30*,52*,69*,1,-5,45*,UHRF1 DNA bind=17;MBD2 confirm=-2
Cc1nn(C)c(-c2n[nH]c(=S)n2Cc2ccco2)c1Cl,7,20*,-3,1,8,28*,3,1,-5,-6,
O=C(C1=C(O)C(=O)N(c2nc3ccc(Cl)cc3s2)C1c1ccco1)c1ccco1 (stereo not drawn),10,20*,5,2,24*,36*,7,7,-36,21*,
N=C1/C(=C\c2coc3ccccc3c2=O)C(=O)N=C2SC=CN12,-6,15*,-7,-15,-13,36*,32*,3,-15,26*,
O=S(=O)(O)c1cc(O)c(N=Nc2ccc(O)cc2O)c2ccccc12,-7,32*,11,16,12,44*,43*,95*,-339,40*,
COc1cc(CNc2ccc3[nH]c(=O)[nH]c3c2)ccc1OCc1ccccc1,-7,4,9,4,3,8,·,·,·,·,
Cc1ccccc1NC(=O)C[C@H]1CC[C@H]2[C@@H](COc3ccc(NC(=O)Nc4ccccc4)cc3C(=O)N2C)O1,8,6,-2,11,5,-2,·,·,·,·,
CN1C2=N[C@@H](c3cccc(C(F)(F)F)c3)CC(=O)N2/C(=C\c2ccccc2)[C@H]1c1ccccc1,31*,16*,0,0,51*,55*,47*,20*,-99,8,UHRF1 DNA bind=29*;MBD2 confirm=23*
O=C(O)CCc1nn2c3ccccc3n(CCO)c2nc1=O,2,-3,-2,1,2,2,·,·,·,·,
N#CCC[C@@H]1CC[C@]2(CCCN(Cc3ccc(Cl)cc3)C2)O1,1,-3,-3,1,2,1,·,·,·,·,
Cc1nn(-c2cccc(Cl)c2)c2nc(C(F)(F)F)[nH]c(=O)c12,-1,2,-5,5,0,-3,·,·,·,·,
CC(=O)Nc1ccc(S(=O)(=O)N2CCC(NC(=O)C(Cc3ccc(C)cc3)NC(C)=O)CC2)cc1 (stereo not drawn),1,0,-3,9,-1,-1,·,·,·,·,
O=C1/C(=C/c2ccco2)Oc2c1ccc(O)c2CN1CCCCC1,1,22*,4,6,14,35*,47*,13*,-65,23*,
CCOc1ccc(S(=O)(=O)NCc2ccncc2)cc1NC(=O)c1ccccc1,4,0,-2,16,-2,-2,·,·,·,·,
O=C1SC(SCc2ccccc2)=N/C1=C\c1ccco1,9,26*,7,14,29*,42*,1,0,0,1,
COC(=O)C1CN(C2CC2)CCS(=O)(=O)N1Cc1cn(Cc2ccc(OC)cc2)nn1 (stereo not drawn),0,-3,4,-4,3,-1,·,·,·,·,
COc1ccc(CCNC(=O)c2cc3c(C)nn(-c4ccccc4)c3s2)cc1OC,-3,-2,-34,3,-2,-4,·,·,·,·,
Nc1[nH]c(C(=O)c2ccc(Br)cc2)c(-c2ccc(Br)cc2)c1C(=O)N1CCCCC1,4,-1,-13,-9,-1,1,·,·,·,·,
CCOc1ccc(N2CSC3=C(C#N)C(c4ccco4)CC(=O)N3C2)cc1 (stereo not drawn),29*,47*,-2,34*,67*,71*,70*,15*,-76,41*,
O=C(Nc1cc([N+](=O)[O-])ccc1Cl)c1cccnc1,5,-5,-7,3,-1,1,·,·,·,·,
C#Cc1cccc(OCC(C)CN2CCC(C(O)(c3ccccc3)c3ccccc3)CC2)c1 (stereo not drawn),2,4,-2,-4,-2,-5,·,·,·,·,
